The values that follow come from ChEMBL document CHEMBL1149837, “Isothiocyanate sesquiterpenes from a sponge of the genus axinyssa” (2008).

The test system of experiment [1] is A549. Put plainly: Cytotoxicity against human A549 cells at 10ug/ml by SRB assay. In kind it is functional, cell-based. The procedure, abridged: (§1)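 SRB colorimetric assay of cell growth and viability, adapted from a published method, in human tumour lines MDA-MB-231 (breast adenocarcinoma), A-549 (lung adenocarcinoma) and HT-29 (colon adenocarcinoma). The highest concentration tested was 10 µg/mL. Read-outs were GI50 and TGI, both in µM.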

Experiment [2] relates to MDA-MB-231. Put plainly: Cytotoxicity against human MDA-MB-231 cells at 10ug/ml by SRB assay. In kind it is functional, cell-based. A digest of the protocol: as §1
In general terms: In SRB staining, fixed cells bind dye roughly in proportion to their protein.

The subject of experiment [3] is HT-29. Put plainly: Cytotoxicity against human HT29 cells at 10ug/ml by SRB assay. In kind it is functional, cell-based. A digest of the protocol: as §1
In experiment [4] the test system is MDA-MB-231. Put plainly: Cytotoxicity against human MDA-MB-231 cells by SRB assay. In kind it is functional. A digest of the protocol: as §1
Experiment [5] concerns HT-29. Put plainly: Cytotoxicity against human HT29 cells by SRB assay. In kind it is functional. A digest of the protocol:
as §1

In experiment [6] the test system is A549. Put plainly: Cytotoxicity against human A549 cells by SRB assay. In kind it is functional. The procedure, abridged: as §1

Each structure is given as a SMILES string. Active and inactive are the calls of the source. No cut-off for these calls is given here.

As for `CC(C)[C@@H]1CC[C@](C)(N=C=S)[C@]2(O)CC[C@@](C)(O)C=C12`, the result in the experiment on A549 [1], in the experiment on MDA-MB-231 [2] and with HT-29 [3] was inactive.
Regarding `CC(C)[C@@]1(OO)CC[C@](C)(N=C=S)[C@@H]2CC[C@@](C)(O)C=C21`, the outcome with A549 [1], with MDA-MB-231 [2] and with HT-29 [3] was inactive.
The term GI50 denotes the concentration that inhibits growth by half. High values mean less potent growth inhibition, low ones more potent growth inhibition. Usually TGI stands for the concentration giving total growth inhibition. A low value points to greater sensitivity of the cells. With `CC(C)[C@@H]1CC[C@](C)(N=C=S)[C@@H]2CC[C@@](C)(O)C=C12` [AXINISOTHIOCYANATE J], the GI50 in the experiment with MDA-MB-231 [4] stood at 10.4 µM; in the experiment on HT-29 [5] it was 11.8 µM; in the experiment on A549 [6] it was 11.8 µM. Moreover, the TGI is 14.3 µM with MDA-MB-231 [4], 14 µM with HT-29 [5] and 19 µM in the experiment on A549 [6].
`CC1=C[C@@H]2[C@@H](C(C)C)CC[C@@](C)(N=C=S)[C@@H]2CC1=O` [AXINISOTHIOCYANATE L]: the 50% growth inhibitory concentration (GI50) with HT-29 [5] and in the experiment with A549 [6] was 31.4 µM throughout.
